Test results as given in ChEMBL document CHEMBL1128421, “(Piperidinylalkoxy)chromones: novel antihistamines with additional antagonistic activity against leukotriene D4” (J Med Chem, 1995).
Calls of active or inactive are those of the source. The rule behind the calls is not given here.

Key:
Cavia porcellus [1] = organism: Cavia porcellus; experiment: Compound was evaluated for antihistaminic activity against isolated guinea pig ileum.; format: functional
Outline: (§1)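 Isolated guinea pig ileum segment (about 2 cm) in an organ bath of Krebs buffer at 37 °C, bubbled with 95% O2–5% CO2. Three cumulative histamine dose-response curves were run first, starting at 10 nM. After washing, the strip was exposed to compound for 30 min and the curve repeated. KB was derived by Cheng–Prusoff. Means ± SD of ≥3 independent experiments.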

Cavia porcellus [2] = organism: Cavia porcellus; experiment: Compound was evaluated for inhibition of contraction in guinea pig ileum induced by leukotriene D4 (LTD4).; format: functional, organism-based
Outline: (§2)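 Isolated guinea pig ileum strip in Krebs buffer at 37 °C, continuously bubbled with 95% O2–5% CO2. After washing, the strip was pre-incubated with compound for 30 min before LTD4 challenge. Contraction was induced by LTD4 at 10 nM. The value reported is the antagonist concentration giving 50% of maximal inhibition. Means ± SD of ≥3 independent experiments.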

Cavia porcellus [3] = organism: Cavia porcellus; experiment: Compound was evaluated for inhibition of [3H]LTD4 binding in guinea pig lung membrane fragments.
[4] = target: T1, Cysteinyl leukotriene receptor 1 (Cavia porcellus, UniProt Q2NNR5); experiment: Dissociation constant was determined against Cysteinyl leukotriene D4 receptor of guinea pig lung membranes using radioligand binding assays.; format: tissue-based
T1 sequence (Q2NNR5 whole entry): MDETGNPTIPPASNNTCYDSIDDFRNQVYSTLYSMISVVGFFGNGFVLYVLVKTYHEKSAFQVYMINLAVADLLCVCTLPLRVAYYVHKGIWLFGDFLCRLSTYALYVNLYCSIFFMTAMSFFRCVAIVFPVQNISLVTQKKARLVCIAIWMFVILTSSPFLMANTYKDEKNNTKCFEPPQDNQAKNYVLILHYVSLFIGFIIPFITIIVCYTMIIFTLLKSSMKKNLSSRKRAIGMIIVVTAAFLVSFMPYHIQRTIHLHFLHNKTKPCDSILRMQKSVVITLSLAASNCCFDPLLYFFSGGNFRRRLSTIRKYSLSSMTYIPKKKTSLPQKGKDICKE

Histamine H1 receptor [5] = target: T2, Histamine H1 receptor (Cavia porcellus, UniProt P31389); experiment: Dissociation constant was determined against H1 receptor of guinea pig lung membranes using radioligand binding assays.; format: tissue-based
Outline: (§3)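 Guinea pig lung membranes were incubated with 0.5 nM [3H]mepyramine and compound at 37 °C in 50 mM Na-K phosphate, pH 7.5. Nonspecific binding was defined with (-)-dimethindene. The reaction was stopped with ice-cold buffer, then filtered on GF/C and counted by scintillation. KB by Cheng–Prusoff; means of two independent assays in triplicate.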

Histamine H1 receptor [6] = target: T2, Histamine H1 receptor; experiment: dissociation constant was determined against H1 receptor of guinea pig lung membranes using radioligand binding assays.; format: tissue-based
Outline: as §3, with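 “scintillation. Radioligand KD was 3.30 nM.” for “scintillation.”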

Cavia porcellus [7] = organism: Cavia porcellus; experiment: Compound was evaluated for antihistaminic activity against isolated guinea pig ileum; Not active; format: functional; outline: as §1
Cavia porcellus [8] = organism: Cavia porcellus; experiment: Compound was evaluated for inhibition of contraction in guinea pig ileum induced by leukotriene D4 (LTD4); Not active; format: functional, organism-based; outline: as §2

T2 sequence (P31389 whole entry): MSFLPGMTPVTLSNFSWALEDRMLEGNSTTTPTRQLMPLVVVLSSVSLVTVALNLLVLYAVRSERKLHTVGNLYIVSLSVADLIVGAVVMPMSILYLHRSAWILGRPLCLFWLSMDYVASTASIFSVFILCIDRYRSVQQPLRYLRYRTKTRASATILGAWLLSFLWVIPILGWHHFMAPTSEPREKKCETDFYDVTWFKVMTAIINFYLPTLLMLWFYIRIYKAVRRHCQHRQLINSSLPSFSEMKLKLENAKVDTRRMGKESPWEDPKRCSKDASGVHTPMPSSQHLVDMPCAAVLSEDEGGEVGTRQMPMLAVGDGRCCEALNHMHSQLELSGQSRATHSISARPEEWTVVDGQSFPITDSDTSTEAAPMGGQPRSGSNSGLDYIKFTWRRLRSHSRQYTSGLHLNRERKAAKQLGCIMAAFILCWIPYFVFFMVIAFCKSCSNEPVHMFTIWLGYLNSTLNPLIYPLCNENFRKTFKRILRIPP

Compound	IC50 (Cavia porcellus [2]) [µM]	Kb (Cavia porcellus [1]; Cavia porcellus, Ileum) [µM]	also measured
O=C(O)c1cc(=O)c2ccc(OCCCN3CCC(C(O)(c4ccccc4)c4ccccc4)CC3)cc2o1	22.8	0.00525	
O=C(O)c1cc(=O)c2cc(OCCCN3CCC(C(O)(c4ccccc4)c4ccccc4)CC3)ccc2o1	> 100	0.0038	
Cc1ccc(C(OC2CCN(CCCOc3ccc4c(=O)cc(C(=O)O)oc4c3)CC2)c2ccccc2)cc1 (stereo in doubt; 1j)			Kb (Cavia porcellus [1]): 0.00224 µM; IC50 (Cavia porcellus [3]): 212 µM
O=c1cc(C2N=NN=N2)oc2cc(OCCCN3CCC(C(O)(c4ccccc4)c4ccccc4)CC3)ccc12	56.7	0.0017	
O=C(O)c1cc(=O)c2ccc(OCCCCCCN3CCC(OC(c4ccccc4)c4ccccc4)CC3)cc2o1	48.2	0.00513	
Cc1ccc(C(OC2CCN(CCCOc3ccc4c(=O)cc(C(=O)O)oc4c3)CC2)c2ccccc2)cc1 (stereo in doubt; 1i)			Kb (Cavia porcellus [1]): 0.0123 µM; IC50 (Cavia porcellus [3]): 16.6 µM
CC(C)(C)c1ccc(C(O)CCCN2CCC(C(O)(c3ccccc3)c3ccccc3)CC2)cc1 (stereo unspecified) [TERFENADINE]			IC50 (Cavia porcellus [8]): Not Active
O=C(O)c1cc(=O)c2ccc(OCCCN3CCC(=C(c4ccccc4)c4ccccc4)CC3)cc2o1	20.4	0.0162	

Second part, led by results:

IC50 (Cavia porcellus [2]) [µM]	Compound	Kb (Cavia porcellus [1]; Cavia porcellus, Ileum) [µM]	also measured
18.3	O=C(O)c1cc(=O)c2ccc(OCCCCCN3CCC(OC(c4ccccc4)c4ccccc4)CC3)cc2o1	0.017	
0.65	O=C(O)c1cc(=O)c2cc(OCCCN3CCC(=C(c4ccccc4)c4ccccc4)CC3)ccc2o1	0.00575	Kd [4]: 4.27 µM; Kd (Histamine H1 receptor [5]): 0.00598 µM
0.19	O=c1cc(C2N=NN=N2)oc2cc(OCCCN3CCC(=C(c4ccccc4)c4ccccc4)CC3)ccc12	0.00363	Kd [4]: 2.34 µM; Kd (Histamine H1 receptor [6]): 0.00589 µM
9.89	O=C(O)c1cc(=O)c2ccc(OCCCCN3CCC(OC(c4ccccc4)c4ccccc4)CC3)cc2o1	0.00708	
0.12	CCCc1c(OCC(O)COc2ccc3c(=O)cc(C(=O)O)oc3c2CCC)ccc(C(C)=O)c1O (stereo unspecified) [FPL-55712]		Kb (Cavia porcellus [7]): inactive
1.45	O=C(O)c1cc(=O)c2ccc(OCCCN3CCC(OC(c4ccccc4)c4ccccc4)CC3)cc2o1	0.00912	
